From ChEMBL document CHEMBL4387724, “2-Pyridineformamide N(4)-ring incorporated thiosemicarbazones inhibit MCF-7 cells by inhibiting JNK pathway” (Bioorg Med Chem Lett, 2019) come the findings set out here.

Structures are written as SMILES.

The test system of test [1] is A-431. As to the kind of experiment: Cytotoxicity against human A431 cells assessed as reduction in cell growth at 1 uM incubated for 72 hrs by MTT assay relative to control. The test is classed as functional. Conditions: A-431, 72 h, read-out: GI. The method in brief: (§1)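 Cells grown in DMEM with 10% FBS and penicillin-streptomycin at 37 °C, 5% CO2, seeded at 3000 cells/well and attached overnight. Screening series given at 1, 3, 10, 100 μM; follow-up agent at 100 nM–3 μM; both 72 h, with 0.1% DMSO vehicle. MTT (5 mg/mL stock) added for 3 h at 37 °C, formazan dissolved in DMSO, absorbance read at 570 nm. Viability expressed as % of DMSO-treated wells from replicates.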
(Tetrazolium dyes change colour on reduction, which living cells bring about.)

For test [2], the system named is MCF7. As to the kind of experiment: Cytotoxicity against human MCF7 cells assessed as reduction in cell growth at 3 uM incubated for 72 hrs by MTT assay relative to control. Conditions: MCF7, 72 h, read-out: GI. The test is classed as functional. The essentials:
as §1

Test [3] has as its system A-431. As to the kind of experiment: Cytotoxicity against human A431 cells assessed as reduction in cell growth at 3 uM incubated for 72 hrs by MTT assay relative to control. The test is classed as functional. Conditions: A-431, 72 h, read-out: GI. The method in brief: as §1
The test system of test [4] is MCF7. As to the kind of experiment: Cytotoxicity against human MCF7 cells assessed as reduction in cell growth at 10 uM incubated for 72 hrs by MTT assay relative to control. Conditions: MCF7, 72 h, read-out: GI. The test is classed as functional. The essentials:
as §1

The subject of test [5] is A-375. The test can be described thus: Cytotoxicity against human A375 cells assessed as reduction in cell growth at 1 uM incubated for 72 hrs by MTT assay relative to control. The test is classed as functional. Conditions: A-375, 72 h, read-out: GI. The essentials:
as §1

Test [6] deals with A-375. The test can be described thus: Cytotoxicity against human A375 cells assessed as reduction in cell growth at 3 uM incubated for 72 hrs by MTT assay relative to control. The test is classed as functional. Conditions: A-375, 72 h, read-out: GI. The essentials: as §1
The test system of test [7] is HeLa. As to the kind of experiment: Cytotoxicity against human HeLa cells assessed as reduction in cell growth at 30 uM incubated for 72 hrs by MTT assay relative to control. In kind it is functional. Conditions: read-out: GI.
Test [8] has as its system HeLa. As to the kind of experiment: Cytotoxicity against human HeLa cells assessed as reduction in cell growth incubated for 72 hrs by MTT assay. The test is classed as functional, cell-based. The method in brief: as §1
In test [9] the test system is A-431. As to the kind of experiment: Cytotoxicity against human A431 cells assessed as reduction in cell growth at 10 uM incubated for 72 hrs by MTT assay relative to control. In kind it is functional. Conditions: A-431, 72 h, read-out: GI. The method in brief: as §1
Test [10] has as its system HeLa. As to the kind of experiment: Cytotoxicity against human HeLa cells assessed as reduction in cell growth at 100 uM incubated for 72 hrs by MTT assay relative to control. In kind it is functional. Conditions: read-out: GI. The essentials:
as §1

The subject of test [11] is A-375. As to the kind of experiment: Cytotoxicity against human A375 cells assessed as reduction in cell growth at 100 uM incubated for 72 hrs by MTT assay relative to control. In kind it is functional. Conditions: A-375, 72 h, read-out: GI. The method in brief:
as §1

In test [12] the test system is HeLa. As to the kind of experiment: Cytotoxicity against human HeLa cells assessed as reduction in cell growth at 1 uM incubated for 72 hrs by MTT assay relative to control. In kind it is functional. Conditions: read-out: GI. The essentials: as §1
Test [13] concerns MCF7. As to the kind of experiment: Cytotoxicity against human MCF7 cells assessed as reduction in cell growth incubated for 72 hrs by MTT assay. The test is classed as functional, cell-based. Conditions: MCF7, 72 h. The essentials:
as §1

For test [14], the system named is A-375. As to the kind of experiment: Cytotoxicity against human A375 cells assessed as reduction in cell growth incubated for 72 hrs by MTT assay. In kind it is functional, cell-based. Conditions: A-375, 72 h. The essentials: as §1
Test [15] has as its system MCF7. As to the kind of experiment: Cytotoxicity against human MCF7 cells assessed as reduction in cell growth at 100 uM incubated for 72 hrs by MTT assay relative to control. The test is classed as functional. Conditions: MCF7, 72 h, read-out: GI. The essentials: as §1
Test [16] has as its system HeLa. The test can be described thus: Cytotoxicity against human HeLa cells assessed as reduction in cell growth at 10 uM incubated for 72 hrs by MTT assay relative to control. The test is classed as functional. Conditions: read-out: GI. The essentials: as §1
For test [17], the system named is MCF7. The test can be described thus: Cytotoxicity against human MCF7 cells assessed as reduction in cell growth at 1 uM incubated for 72 hrs by MTT assay relative to control. Conditions: MCF7, 72 h, read-out: GI. In kind it is functional. The essentials: as §1
In test [18] the test system is A-431. The test can be described thus: Cytotoxicity against human A431 cells assessed as reduction in cell growth incubated for 72 hrs by MTT assay. In kind it is functional, cell-based. Conditions: A-431, 72 h. The essentials: as §1
The subject of test [19] is A-431. As to the kind of experiment: Cytotoxicity against human A431 cells assessed as reduction in cell growth at 100 uM incubated for 72 hrs by MTT assay relative to control. The test is classed as functional. Conditions: A-431, 72 h, read-out: GI. The essentials:
as §1

In test [20] the test system is HeLa. As to the kind of experiment: Cytotoxicity against human HeLa cells assessed as reduction in cell growth at 3 uM incubated for 72 hrs by MTT assay relative to control. The test is classed as functional. Conditions: read-out: GI. The essentials: as §1
The subject of test [21] is A-375. As to the kind of experiment: Cytotoxicity against human A375 cells assessed as reduction in cell growth at 10 uM incubated for 72 hrs by MTT assay relative to control. The test is classed as functional. Conditions: A-375, 72 h, read-out: GI. The essentials: as §1
Test [22] relates to A-375. As to the kind of experiment: Cytotoxicity against human A375 cells assessed as reduction in cell growth at 30 uM incubated for 72 hrs by MTT assay relative to control. The test is classed as functional. Conditions: A-375, 72 h, read-out: GI.
For test [23], the system named is A-431. As to the kind of experiment: Cytotoxicity against human A431 cells assessed as reduction in cell growth at 30 uM incubated for 72 hrs by MTT assay relative to control. The test is classed as functional. Conditions: A-431, 72 h, read-out: GI.
The subject of test [24] is MCF7. As to the kind of experiment: Cytotoxicity against human MCF7 cells assessed as reduction in cell growth at 30 uM incubated for 72 hrs by MTT assay relative to control. The test is classed as functional. Conditions: MCF7, 72 h, read-out: GI.

What is called IC50 is the midpoint of a concentration-inhibition curve. In the case of `Cc1cccc(/C(N)=N/NC(=S)N2CCCCC2)n1`, the inhibition of growth at 1 µM in the test on A-431 [1] is 35%; in the test on A-375 [5] it was 49.9%; with HeLa [12], 27%; with MCF7 [17], 19.5%. The inhibition of growth at 3 µM was 27.1% in the test on MCF7 [2], 36.6% in the test on A-431 [3], 63.2% with A-375 [6] and 68.9% in the test with HeLa [20]. Besides, the inhibition of growth at 10 µM with MCF7 [4] amounted to 39%; in the test with A-431 [9], 47.8%; in the test on HeLa [16] it was 83.5%; with A-375 [21], 76.4%. Besides, the inhibition of growth at 30 µM amounted to 83.5% in the test on HeLa [7], 80.9% in the test on A-375 [22], 65.2% in the test on A-431 [23] and 43% in the test with MCF7 [24]. The IC50 with HeLa [8] was 2 µM; in the test with MCF7 [13], 74 µM; with A-375 [14], 1 µM; in the test on A-431 [18] it was 12.4 µM. The inhibition of growth at 100 µM in the test with HeLa [10] was found to be 85.4%; in the test with A-375 [11] it was 85.7%; with MCF7 [15], 54%; in the test with A-431 [19], 77.5%.

`Cc1cccc(/C(N)=N/NC(=S)N2CCN(c3ccccn3)CC2)n1`: the inhibition of growth at 1 µM in the test with A-431 [1] came to 9.2%; with A-375 [5] it was 58.4%; in the test on HeLa [12], 51.8%; in the test on MCF7 [17], 8.5%. The inhibition of growth at 3 µM in the test with MCF7 [2] came out at 27.1%; with A-431 [3], 34.3%; with A-375 [6] it was 61.8%; in the test with HeLa [20], 72.7%. Also, the inhibition of growth at 10 µM in the test on MCF7 [4] amounted to 20.8%; in the test on A-431 [9], 43%; in the test with HeLa [16] it was 72.8%; with A-375 [21] it was 63.3%. Further, the inhibition of growth at 30 µM was determined as 86.3% in the test on HeLa [7], 74.8% with A-375 [22], 57.4% in the test with A-431 [23] and 36% with MCF7 [24]. The IC50 was 0.9 µM in the test with HeLa [8], > 100 µM with MCF7 [13], 0.85 µM with A-375 [14] and 19.6 µM in the test with A-431 [18]. Besides, the inhibition of growth at 100 µM was 86.3% in the test with HeLa [10], 83.8% in the test on A-375 [11], 49.8% in the test with MCF7 [15] and 78.9% in the test on A-431 [19].

Take `N/C(=N\NC(=S)N1CCCCC1)c1ccccn1`: the inhibition of growth at 1 µM worked out at 24.4% with A-431 [1], 72.5% in the test with A-375 [5], 15.5% in the test on HeLa [12] and 15.4% with MCF7 [17]. In addition, the inhibition of growth at 3 µM with MCF7 [2] is 38.6%; in the test with A-431 [3], 27%; with A-375 [6], 86.5%; in the test with HeLa [20], 49.2%. In addition, the inhibition of growth at 10 µM with MCF7 [4] was found to be 53.1%; in the test on A-431 [9], 68.1%; in the test with HeLa [16] it was 55.7%; with A-375 [21], 85.8%. Moreover, the inhibition of growth at 30 µM in the test with HeLa [7] is 76.9%; in the test with A-375 [22], 87%; in the test with A-431 [23], 79.7%; in the test on MCF7 [24] it was 69.3%. The half-inhibitory concentration (IC50) was 3.8 µM in the test on HeLa [8], 8.5 µM with MCF7 [13], 0.68 µM in the test with A-375 [14] and 6.9 µM in the test on A-431 [18]. Further, the inhibition of growth at 100 µM is 86% with HeLa [10], 88.5% in the test with A-375 [11], 77.7% in the test with MCF7 [15] and 85.6% with A-431 [19].
